# According to ChEMBL document CHEMBL3286203, “Reactive oxygen species (ROS) inducible DNA cross-linking agents and their effect on cancer cells and normal lymphocytes” (J Med Chem, 2014):
# Activity calls are given as the source filed them. No cut-off for these calls is given here.
# How the values were obtained:
# [1] = tested on: K562; assay: Cytotoxicity against human K562 cells assessed as growth inhibition at 10 uM after 48 hrs by SRB assay; type: functional, cell-based
# Summary of the method: (§1)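 NCI DTP 60-cell-line screen run at the NCI. Cells were grown in RPMI 1640 with 5% FBS and 2 mM L-glutamine. They were seeded at 5000–40 000 cells/well depending on doubling time and grown in two plates per line. Each was exposed to a single 10 μM dose for 48 h at 37 °C, 5% CO2, 95% air, 100% humidity. Read-out was percent growth.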
# [2] = Cytotoxicity against human OVCAR4 cells after 48 hrs by SRB assay; type: functional; conditions: OVCAR-4, 48 h
# Summary of the method: (§2)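 GI50 from the NCI Developmental Therapeutics Program in vitro human tumor cell screen. Cell lines were maintained in RPMI 1640 with 5% fetal bovine serum and 2 mM L-glutamine. They were seeded at 5000–40 000 cells/well, depending on each line's doubling time, then exposed to drug for 48 h at 37 °C, 5% CO2.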
# [3] = tested on: SF-268; assay: Cytotoxicity against human SF268 cells assessed as growth inhibition at 10 uM after 48 hrs by SRB assay; type: functional, cell-based
# Summary of the method: (§3)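 Single-dose screen run by the NCI Developmental Therapeutics Program (NCI-60). Cells were grown in RPMI 1640 with 5% fetal bovine serum and 2 mM L-glutamine. They were plated at 5000–40 000 cells/well, depending on doubling time. Each line was run in two plates and exposed to 10 μM drug for 48 h at 37 °C, 5% CO2, 100% humidity. Read-out was growth percent.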
# [4] = tested on: RXF 393; assay: Cytotoxicity against human RXF393 cells assessed as growth inhibition at 10 uM after 48 hrs by SRB assay; type: functional, cell-based; summary of the method: as §3
# [5] = tested on: MDA-MB-435; assay: Cytotoxicity against human MDA-MB-435 cells assessed as growth inhibition at 10 uM after 48 hrs by SRB assay; type: functional, cell-based; summary of the method: as §3
# [6] = tested on: UACC-62; assay: Cytotoxicity against human UACC62 cells assessed as growth inhibition at 10 uM after 48 hrs by SRB assay; type: functional, cell-based
# Summary of the method: (§4)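 NCI-60 DTP human tumour line screen. Cells grown in RPMI 1640 with 5% fetal bovine serum and 2 mM L-glutamine, plated at 5000–40 000 cells/well according to doubling time. Single dose of 10 μM for 48 h at 37 °C, 5% CO2, 95% air, 100% humidity, two plates per line. Read-out is growth percent.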
# [7] = tested on: A498; assay: Cytotoxicity against human A498 cells after 48 hrs by SRB assay; type: functional; conditions: A498, 48 h
# Summary of the method: (§5)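 GI50 was determined in the NCI Developmental Therapeutics Program in vitro 60-line cancer screen. Tumour lines were maintained in RPMI 1640 containing 5% FBS and 2 mM L-glutamine. Cells were inoculated at 5000–40 000 cells/well according to each line's doubling time before drug exposure.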
# [8] = Cytotoxicity against human UACC257 cells after 48 hrs by SRB assay; type: functional; conditions: UACC-257, 48 h
# Summary of the method: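 GI50 from the NCI-60 DTP human tumour line screen. Lines grown in RPMI 1640 with 5% fetal bovine serum and 2 mM L-glutamine, plated at 5000–40 000 cells/well according to doubling time. Incubated 48 h at 37 °C, 5% CO2.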
# [9] = tested on: MOLT-4; assay: Cytotoxicity against human MOLT4 cells assessed as growth inhibition at 10 uM after 48 hrs by SRB assay; type: functional, cell-based; summary of the method: as §3
# [10] = tested on: MOLT-4; assay: Cytotoxicity against human MOLT4 cells after 48 hrs by SRB assay; type: functional; conditions: MOLT-4, 48 h; summary of the method: as §2
# [11] = tested on: DU-145; assay: Cytotoxicity against human DU145 cells assessed as growth inhibition at 10 uM after 48 hrs by SRB assay; type: functional, cell-based; summary of the method: as §1
# [12] = tested on: TK-10; assay: Cytotoxicity against human TK10 cells assessed as growth inhibition at 10 uM after 48 hrs by SRB assay; type: functional, cell-based; summary of the method: as §4
# [13] = tested on: NCI-H460; assay: Cytotoxicity against human NCI-H460 cells assessed as growth inhibition at 10 uM after 48 hrs by SRB assay; type: functional, cell-based; summary of the method: as §3
# [14] = tested on: KM12; assay: Cytotoxicity against human KM12 cells assessed as growth inhibition at 10 uM after 48 hrs by SRB assay; type: functional, cell-based; summary of the method: as §1
# [15] = tested on: HOP-92; assay: Cytotoxicity against human HOP92 cells assessed as growth inhibition at 10 uM after 48 hrs by SRB assay; type: functional, cell-based; summary of the method: as §1
# [16] = tested on: OVCAR-4; assay: Cytotoxicity against human OVCAR4 cells assessed as growth inhibition at 10 uM after 48 hrs by SRB assay; type: functional, cell-based; summary of the method: as §3
# [17] = tested on: SK-MEL-2; assay: Cytotoxicity against human SK-MEL-2 cells assessed as growth inhibition at 10 uM after 48 hrs by SRB assay; type: functional, cell-based; summary of the method: as §3
# [18] = tested on: SK-MEL-2; assay: Cytotoxicity against human SK-MEL-2 cells after 48 hrs by SRB assay; type: functional; conditions: SK-MEL-2, 48 h; summary of the method: as §2
# [19] = tested on: RPMI-8226; assay: Cytotoxicity against human RPMI8226 cells after 48 hrs by SRB assay; type: functional; conditions: RPMI-8226, 48 h; summary of the method: as §2
# [20] = tested on: U-251; assay: Cytotoxicity against human U251 cells assessed as growth inhibition at 10 uM after 48 hrs by SRB assay; type: functional, cell-based; summary of the method: as §4
# [21] = tested on: COLO 205; assay: Cytotoxicity against human COLO205 cells after 48 hrs by SRB assay; type: functional; conditions: COLO 205, 48 h; summary of the method: as §5
# [22] = tested on: EKVX; assay: Cytotoxicity against human EKVX cells assessed as growth inhibition at 10 uM after 48 hrs by SRB assay; type: functional, cell-based; summary of the method: as §1
# [23] = tested on: OVCAR-5; assay: Cytotoxicity against human OVCAR5 cells assessed as growth inhibition at 10 uM after 48 hrs by SRB assay; type: functional, cell-based; summary of the method: as §3
# [24] = tested on: UO-31; assay: Cytotoxicity against human UO31 cells assessed as growth inhibition at 10 uM after 48 hrs by SRB assay; type: functional, cell-based; summary of the method: as §4
# [25] = tested on: Malme-3M; assay: Cytotoxicity against human MALME-3M cells assessed as growth inhibition at 10 uM after 48 hrs by SRB assay; type: functional, cell-based; summary of the method: as §1
# [26] = tested on: NCI-H322M; assay: Cytotoxicity against human NCI-H322M cells assessed as growth inhibition at 10 uM after 48 hrs by SRB assay; type: functional, cell-based; summary of the method: as §3
# [27] = Cytotoxicity against human NCI-ADR-RES cells after 48 hrs by SRB assay; type: functional; summary of the method: as §2
# [28] = tested on: COLO 205; assay: Cytotoxicity against human COLO205 cells assessed as growth inhibition at 10 uM after 48 hrs by SRB assay; type: functional, cell-based; summary of the method: as §1
# [29] = tested on: IGROV-1; assay: Cytotoxicity against human IGROV1 cells assessed as growth inhibition at 10 uM after 48 hrs by SRB assay; type: functional, cell-based; summary of the method: as §1
# [30] = tested on: A549; assay: Cytotoxicity against human A549 cells assessed as growth inhibition at 10 uM after 48 hrs by SRB assay; type: functional, cell-based; summary of the method: as §1
# [31] = tested on: CCRF-CEM; assay: Cytotoxicity against human CCRF-CEM cells after 48 hrs by SRB assay; type: functional; summary of the method: as §5
# [32] = tested on: PC-3; assay: Cytotoxicity against human PC3 cells assessed as growth inhibition at 10 uM after 48 hrs by SRB assay; type: functional, cell-based; summary of the method: as §3
# [33] = tested on: LOX IMVI; assay: Cytotoxicity against human LOXIMVI cells after 48 hrs by SRB assay; type: functional; summary of the method: as §5
# [34] = tested on: OVCAR-8; assay: Cytotoxicity against human OVCAR8 cells assessed as growth inhibition at 10 uM after 48 hrs by SRB assay; type: functional, cell-based; summary of the method: as §3
# [35] = tested on: HCC 2998; assay: Cytotoxicity against human HCC2998 cells assessed as growth inhibition at 10 uM after 48 hrs by SRB assay; type: functional, cell-based; summary of the method: as §1
# [36] = tested on: UACC-257; assay: Cytotoxicity against human UACC257 cells assessed as growth inhibition at 10 uM after 48 hrs by SRB assay; type: functional, cell-based; summary of the method: as §4
smiles,measurement,setting,value
CC1(C)OB(c2ccc(N(CCCl)CCOS(C)(=O)=O)cc2)OC1(C)C,growth inhibition (GI),[1],Active
same,GI50,[2],13.9 µM
same,growth inhibition (GI),[3],Active
same,growth inhibition (GI),[4],Active
same,growth inhibition (GI),[5],Active
same,growth inhibition (GI),[6],Active
same,GI50,[7],8.59 µM
same,GI50,[8],13 µM
same,growth inhibition (GI),[9],Active
same,GI50,[10],3.74 µM
same,growth inhibition (GI),[11],Active
same,growth inhibition (GI),[12],Active
same,growth inhibition (GI),[13],Active
same,growth inhibition (GI),[14],Active
same,growth inhibition (GI),[15],Active
same,growth inhibition (GI),[16],Active
same,growth inhibition (GI),[17],Active
same,GI50,[18],21.5 µM
same,GI50,[19],14.7 µM
same,growth inhibition (GI),[20],Active
same,GI50,[21],11 µM
same,growth inhibition (GI),[22],Active
same,growth inhibition (GI),[23],Active
same,growth inhibition (GI),[24],Active
same,growth inhibition (GI),[25],Active
same,growth inhibition (GI),[26],Active
same,GI50,[27],6.52 µM
same,growth inhibition (GI),[28],Active
same,growth inhibition (GI),[29],Active
same,growth inhibition (GI),[30],Active
same,GI50,[31],4.01 µM
same,growth inhibition (GI),[32],Active
same,GI50,[33],4.72 µM
same,growth inhibition (GI),[34],Active
same,growth inhibition (GI),[35],Active
same,growth inhibition (GI),[36],Active
